Drawing on ChEMBL document CHEMBL1121573, “2-(Aminomethyl)phenols, a new class of saluretic agents. 1. Effects of nuclear substitution” (J Med Chem, 1980), this text covers Diuretic activity and MAP for 1 compound.

Series [1] deals with Rattus norvegicus. Put plainly: Oral diuretic activity was evaluated by measuring Na+ excretion in Rat at 9 mg/kg after […] (0-5 hr). The class given is ADME, organism-based, Urine. More on the design: dose 9 mg/kg. Conditions: in vivo, ip. In short, it runs like this:
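Female Charles-River rats (150–170 g) were kept overnight on a sugar diet with water ad libitum. Compound was dissolved in DMF, then diluted with water containing Tween 80 (3 drops/100 mL) to a final 4% DMF, and given po in 5.0 mL. Rats were housed three per metabolism cage. Urine from 0–5 h was analysed for Na+, K+ and Cl−, with concurrent placebo controls. Values are mequiv × 100 per cage, geometric mean of three cages per dose.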

Series [2] has as its system Canis familiaris. In words: Oral diuretic activity was evaluated by measuring Na+ excretion in dog at 10 mg/kg after ip administration (0-6 hr). The class given is ADME, organism-based, Canis lupus familiaris, Urine. On the set-up: dose 10 mg/kg, route intraperitoneal. Conditions: in vivo. The procedure, abridged:
(§1)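 Spontaneous urine was pooled with bladder urine collected by catheterization at 6 h. Volume was measured and Na+, K+ and Cl− were determined by standard methods. Values are geometric means.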

Series [3] deals with Canis familiaris. Put plainly: Oral diuretic activity was evaluated by measuring Na+ excretion in dog at 1 mg/kg after ip administration (0-6 hr). More on the design: dose 1 mg/kg, route intraperitoneal. Conditions: in vivo. The class given is ADME, organism-based, Canis lupus familiaris, Urine. The procedure, abridged: as §1
Series [4] relates to Canis familiaris. In words: Oral diuretic activity was evaluated by measuring K+ excretion in dog at 5 mg/kg after ip administration (0-6 hr). The class given is ADME, organism-based, Canis lupus familiaris, Urine. On the set-up: dose 5 mg/kg, route intraperitoneal. Conditions: in vivo. The procedure, abridged:
as §1

The test system of series [5] is Rattus norvegicus. Put plainly: Oral diuretic activity was evaluated by measuring Na+ excretion in Rat at 81 mg/kg […] (0-5 hr). The class given is ADME, organism-based, Urine. More on the design: dose 81 mg/kg. Conditions: in vivo.
For series [6], the system named is Canis familiaris. In words: Oral diuretic activity was evaluated by measuring Na+ excretion in dog at 5 mg/kg after ip administration (0-6 hr). More on the design: dose 5 mg/kg, route intraperitoneal. The class given is ADME, organism-based, Canis lupus familiaris, Urine. The note with it: in vivo. In short, it runs like this: as §1
Series [7] deals with Canis familiaris. In words: Salidiuretic activity in dog following i.v. dosing at 5 mg/kg. The note with it: route intravenous. The class given is functional, Canis lupus familiaris, Urine. More on the design: unit not given beside the values. The procedure, abridged: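 Conditioned female mongrel dogs, postabsorptive, got a 500 mL oral water load 1 h before pentobarbital anesthesia (30 mg/kg iv). After replicate 15-min control collections, compound was given as an iv stat injection.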

Series [8] relates to Rattus norvegicus. In words: Oral diuretic activity was evaluated by measuring K+ excretion in Rat at 81 mg/kg after […] (0-5 hr). The class given is ADME, organism-based, Urine. More on the design: dose 81 mg/kg. In short, it runs like this:
(§2)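 Female Charles-River rats (150–170 g) were kept overnight on a sugar diet with water ad libitum. Test substance was dissolved in DMF and diluted with water containing Tween 80 to a final 4% DMF vehicle, then given po in 5.0 mL. Rats were housed three per metabolism cage, and 0–5 h urine was assayed for Na⁺, K⁺ and Cl⁻ alongside concurrent placebo groups. Values are mequiv × 100 per cage, geometric means of three cages per dose.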

For series [9], the system named is Rattus norvegicus. Put plainly: Oral diuretic activity was evaluated by measuring K+ excretion in Rat at 9 mg/kg […] (0-5 hr). More on the design: dose 9 mg/kg. The class given is ADME, organism-based, Urine. In short, it runs like this:
as §2

Series [10] concerns Canis familiaris. Put plainly: Oral diuretic activity was evaluated by measuring K+ excretion in dog at 10 mg/kg after ip administration (0-6 hr). The note with it: in vivo. More on the design: dose 10 mg/kg, route intraperitoneal. The class given is ADME, organism-based, Canis lupus familiaris, Urine. In short, it runs like this: as §1
Series [11] concerns Canis familiaris. In words: Oral diuretic activity was evaluated by measuring K+ excretion in dog at 1 mg/kg after ip administration (0-6 hr). The class given is ADME, organism-based, Canis lupus familiaris, Urine. More on the design: dose 1 mg/kg, route intraperitoneal. Conditions: in vivo. The procedure, abridged:
as §1

Series [12] relates to Rattus norvegicus. Put plainly: Evaluated for salidiuretic activity measured as sodium ion excretion in Rat, administered orally at a dose of 50 mg/kg. On the set-up: unit not given beside the values. The note with it: route oral. The class given is functional, Urine. In short, it runs like this:
(§3)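 Female Charles-River rats (150–170 g), overnight on sugar diet with water ad libitum. Compound dissolved in DMF, diluted with water containing Tween 80 (final 4% DMF), given po in 5.0 mL; concurrent vehicle placebo. Three rats per metabolism cage; 0–5 h urine analysed for Na+, K+, Cl-. Values: mequiv × 100 per cage, geometric means of three cages per dose; scored 0–6 by Na+.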

Series [13] is described as follows: Compound administered orally at a dose of 5 mg/kg was evaluated for salidiuretic activity measured as sodium ion excretion in Rat. The class given is organism-based. More on the design: dose 5 mg/kg. Conditions: Urine. The procedure, abridged: as §3
Series [14] concerns Rattus norvegicus. Put plainly: Compound administered orally at a dose of 81 mg/kg was evaluated for salidiuretic activity measured as sodium ion excretion in Rat. The class given is ADME, organism-based, Urine. On the set-up: dose 81 mg/kg, route oral. Conditions: in vivo, po. In short, it runs like this: as §3
Series [15] relates to Canis familiaris. Put plainly: Oral diuretic activity was evaluated by measuring Cl- excretion in dog at 5 mg/kg after […] (0-6 hr). On the set-up: dose 5 mg/kg, route intraperitoneal. The class given is ADME, organism-based, Canis lupus familiaris, Urine. The note with it: in vivo.
The test system of series [16] is Rattus norvegicus. Put plainly: Oral diuretic activity was evaluated by measuring K+ excretion in Rat at 27 mg/kg […] (0-5 hr). More on the design: dose 27 mg/kg. The class given is ADME, organism-based, Urine. In short, it runs like this: as §2
Series [17] is described as follows: Evaluated for salidiuretic activity measured as sodium ion excretion in Rat, administered orally at a dose of 16.5 mg/kg. The class given is organism-based. Conditions: Urine. On the set-up: dose 16.5 mg/kg. The procedure, abridged:
as §3

Series [18] concerns Rattus norvegicus. In words: Oral diuretic activity was evaluated by measuring Cl- excretion in Rat at 27 mg/kg […] (0-5 hr). The class given is ADME, organism-based, Urine. On the set-up: dose 27 mg/kg. The note with it: in vivo.
In series [19] the test system is Rattus norvegicus. In words: Oral diuretic activity was evaluated by measuring Cl- excretion in Rat at 9 mg/kg […] (0-5 hr). The note with it: in vivo. More on the design: dose 9 mg/kg. The class given is ADME, organism-based, Urine. In short, it runs like this:
as §2

For series [20], the system named is Canis familiaris. Put plainly: Oral diuretic activity was evaluated by measuring Cl- excretion in dog at 10 mg/kg after […] (0-6 hr). On the set-up: dose 10 mg/kg, route intraperitoneal. The note with it: in vivo. The class given is ADME, organism-based, Canis lupus familiaris, Urine.
For series [21], the system named is Rattus norvegicus. In words: Maximum fall in mean arterial blood pressure was measured in SH rats when compound was administered at 3.75 mg/kg perorally. The note with it: route oral. The class given is functional.
For series [22], the system named is Rattus norvegicus. In words: Maximum fall in mean arterial blood pressure was measured in SH rats when compound was administered at 30 mg/kg perorally. The class given is functional. Conditions: route oral.
Series [23] relates to Rattus norvegicus. In words: Maximum fall in mean arterial blood pressure was measured in SH rats when compound was administered at 7.5 mg/kg perorally. The class given is functional. The note with it: route oral.
Series [24] relates to Rattus norvegicus. Put plainly: Oral diuretic activity was evaluated by measuring Cl- excretion in Rat at 81 mg/kg after po administration (0-5 hr). The note with it: in vivo.

Take `NS(=O)(=O)c1cc(C(=O)O)c(NCc2ccco2)cc1Cl` [FUROSEMIDE]: the Diuretic activity with Rattus norvegicus [1] came to 0.07; in the series with Canis familiaris [2], 35; in the series with Canis familiaris [3] it was 11.4; in the series on Canis familiaris [4], 7.3; in the series with Rattus norvegicus [5] it was 2.44; in the series on Canis familiaris [6] it was 28.2. Besides, the Diuretic activity with Canis familiaris [7] came to 250; with Rattus norvegicus [8], 0.77; in the series on Rattus norvegicus [9], 0.14; in the series on Canis familiaris [10] it was 8.4; in the series with Canis familiaris [11], 4.1; in the series on Rattus norvegicus [12], 2.4. The Diuretic activity in series [13] amounted to 0.5; in the series with Rattus norvegicus [14], 2.9; in the series on Canis familiaris [15], 37; in the series with Rattus norvegicus [16], 0.55; in [17] it was 1.4; in the series on Rattus norvegicus [18] it was 2.13. Moreover, the Diuretic activity is reported as 0.22 in the series with Rattus norvegicus [19], 43.8 in the series with Canis familiaris [20] and 3.7 with Rattus norvegicus [24]. Also, the MAP with Rattus norvegicus [21] turned out to be 12 mmHg; in the series on Rattus norvegicus [22] it was 12 mmHg; in the series on Rattus norvegicus [23], 10 mmHg.
